From ChEMBL document CHEMBL1649298, “Correlation between vancomycin MIC values and those of other agents against gram-positive bacteria among patients with bloodstream infections caused by methicillin-resistant Staphylococcus aureus” (2009) come the findings set out here.

Converted amounts (≈) assume the structure as drawn.

What all share (format): functional
In test [1] the test system is Staphylococcus aureus. Description: Antibacterial activity against methicillin-resistant Staphylococcus aureus isolated form patient blood measured after 18 to 24 hrs on day 1 post isolation by Etest. The gist of the method: (§1)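 MRSA bloodstream isolates came from 120 patients at a tertiary care hospital between January 2005 and May 2007. MICs were read by Etest. Each patient's isolates were grouped as day 1 (index) or post-day 1 (subsequent).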

Test [2] deals with Staphylococcus aureus. Description: Antibacterial activity against methicillin-resistant Staphylococcus aureus isolated form patient blood measured after 18 to 24 hrs on day 1 isolation by Etest. The method in brief:
as §1

Test [3] relates to Staphylococcus aureus. Description: microbe, parasite or virus in culture.

Consider `CN(C)c1cc(NC(=O)CNC(C)(C)C)c(O)c2c1C[C@H]1C[C@H]3[C@H](N(C)C)C(O)=C(C(N)=O)C(=O)[C@@]3(O)C(O)=C1C2=O` [TIGECYCLINE], for which the MIC in the test with Staphylococcus aureus [1], against Staphylococcus aureus [2] and in the test on Staphylococcus aureus [3] was 0.09 µg/mL (≈ 0.154 µM) throughout. Also, the MIC50 against Staphylococcus aureus [1] was found to be 0.19 µg/mL (≈ 0.324 µM); in the test with Staphylococcus aureus [2], 0.19 µg/mL (≈ 0.324 µM); in the test with Staphylococcus aureus [3] it was 0.13 µg/mL (≈ 0.222 µM). In addition, the MIC90 amounted to 0.25 µg/mL (≈ 0.427 µM) against Staphylococcus aureus [1], 0.25 µg/mL (≈ 0.427 µM) in the test with Staphylococcus aureus [2] and 0.2 µg/mL (≈ 0.341 µM) in the test on Staphylococcus aureus [3].

In the test with Staphylococcus aureus [1], `CC(=O)NC[C@H]1CN(c2ccc(N3CCOCC3)c(F)c2)C(=O)O1` [LINEZOLID] came in with an MIC of 0.38 µg/mL (≈ 1.13 µM), an MIC50 of 1 µg/mL (≈ 2.96 µM) and an MIC90 of 1.5 µg/mL (≈ 4.45 µM). Further, in the test with Staphylococcus aureus [2], the MIC came to 0.38 µg/mL (≈ 1.13 µM), the MIC50 was determined as 0.75 µg/mL (≈ 2.22 µM) and the MIC90 is 1.5 µg/mL (≈ 4.45 µM). In the test with Staphylococcus aureus [3], the MIC was 0.75 µg/mL (≈ 2.22 µM), the MIC50 is 0.75 µg/mL (≈ 2.22 µM) and the MIC90 was 1 µg/mL (≈ 2.96 µM).

`CCCCCCCCCC(=O)N[C@@H](Cc1c[nH]c2ccccc12)C(=O)N[C@H](CC(N)=O)C(=O)N[C@@H](CC(=O)O)C(=O)N[C@@H]1C(=O)NCC(=O)N[C@@H](CCCN)C(=O)N[C@@H](CC(=O)O)C(=O)N[C@H](C)C(=O)N[C@@H](CC(=O)O)C(=O)NCC(=O)N[C@H](CO)C(=O)N[C@@H]([C@H](C)CC(=O)O)C(=O)N[C@@H](CC(=O)c2ccccc2N)C(=O)O[C@@H]1C`: the figures for the MIC against Staphylococcus aureus [1], in the test on Staphylococcus aureus [2] and in the test with Staphylococcus aureus [3] were 0.19 µg/mL (≈ 0.117 µM), 0.13 µg/mL (≈ 0.0802 µM) and 0.13 µg/mL (≈ 0.0802 µM), respectively. In addition, the MIC50 was 0.5 µg/mL (≈ 0.309 µM) in the test on Staphylococcus aureus [1], 0.5 µg/mL (≈ 0.309 µM) in the test on Staphylococcus aureus [2] and 0.38 µg/mL (≈ 0.234 µM) with Staphylococcus aureus [3]. For the same molecule, the figures for the MIC90 in the test with Staphylococcus aureus [1], against Staphylococcus aureus [2] and against Staphylococcus aureus [3] were 1 µg/mL (≈ 0.617 µM), 0.75 µg/mL (≈ 0.463 µM) and 0.75 µg/mL (≈ 0.463 µM), respectively.

For the molecule `CN[C@H](CC(C)C)C(=O)N[C@H]1C(=O)N[C@@H](CC(N)=O)C(=O)N[C@H]2C(=O)N[C@H]3C(=O)N[C@H](C(=O)N[C@H](C(=O)O)c4cc(O)cc(O)c4-c4cc3ccc4O)[C@H](O)c3ccc(c(Cl)c3)Oc3cc2cc(c3O[C@@H]2O[C@H](CO)[C@@H](O)[C@H](O)[C@H]2O[C@H]2C[C@](C)(N)[C@H](O)[C@H](C)O2)Oc2ccc(cc2Cl)[C@H]1O` [VANCOMYCIN], in the test on Staphylococcus aureus [1], the MIC50 is 1.5 µg/mL (≈ 1.04 µM) and the MIC90 was determined as 2 µg/mL (≈ 1.38 µM). For the same molecule, in the test on Staphylococcus aureus [2], the MIC50 was 1.5 µg/mL (≈ 1.04 µM) and the MIC90 worked out at 1.5 µg/mL (≈ 1.04 µM).
